PHOSPHO1 block: blocks human PHOSPHO1 phosphatase activity; Q8TCT1; recombinant PHOSPHO1, absorbance phosphatase assay; inhibition, % at 13.3 µM; hit rate 1.1% among 290,000; AID 1565; in the data active = inhibition above about 60%
Target sequence (Q8TCT1 whole entry, looked up): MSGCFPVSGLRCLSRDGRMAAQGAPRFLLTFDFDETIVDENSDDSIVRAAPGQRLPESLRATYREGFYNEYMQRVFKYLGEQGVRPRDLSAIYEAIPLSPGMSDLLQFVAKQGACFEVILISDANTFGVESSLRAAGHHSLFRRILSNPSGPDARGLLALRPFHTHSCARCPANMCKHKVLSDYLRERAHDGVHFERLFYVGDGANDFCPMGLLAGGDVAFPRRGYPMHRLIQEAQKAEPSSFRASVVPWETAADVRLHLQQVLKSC
HSF-1 act: increases HSF-1 driven luciferase reporter signal | NIH3T3-HGL HSF-1 luciferase reporter, MG132, 8 h; 100% = twice DMSO control signal | activation, % at 9 µM | hit rate 1.7% among 300,000 | AID 504408;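 active = mean replicate activation of at least 50% with a set share of replicates each reaching 50%; inconclusive = only one of those two conditions met; inactive = mean below 50% and too few replicates reaching it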;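 also: 0% = median of the neutral control wells and 100% = twice that signal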
HSF1 inh: HSF1 inhibition; NIH3T3-HGL HSE-luciferase, MG132-induced, luminescence 8 h; stronger effect = lower value; activity change, negative = inhibition, % at 7.5 µM (by protocol); hit rate 0.77% among 300,000;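 active = more than half of replicate wells show activity change below -50%, luminescence cut by over half; inconclusive = some wells, but at most half, below -50%; inactive = no replicate well below -50%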;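 also: luciferase reports HSF-1 transcriptional activity via heat shock element; 0% = median of DMSO wells and -100% = zero luminescence signal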
core dimer inh: HCV core protein dimerization inhibition; TR-FRET GST/Flag-core106 dimerization, 1536-well; inhibition, % at 5 µM; hit rate 0.33% among 300,000; AID 1899;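 active = inhibition above the mean of all tested compounds plus 3 SD, set per screening campaign, cut at about 45% in these data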
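Test system: GST/Flag-tagged HCV core106 proteins; Medium: KF-containing HEPES buffer, pH 7.45, DTT, CHAPS, BSA; Times: compound-protein-antibody incubation 4 h at 22.5 °C; Detection: TR-FRET 671 and 617 nm emission; Benchmarks: wells lacking GST-core106 and wells with excess unlabelled core106.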
AI-2 QS modul: Vibrio harveyi AI-2 quorum sensing modulation. Vibrio harveyi JMH597 AI-2 luminescence/OD600 ratio, 9 h; stronger effect = lower value; strain lacks LuxN and CqsS sensors; 0 = neutral-control median. activity change, % at 7.5 µM. hit rate 0.4% among 300,000. AID 2094; in the data active = activity change below about -75%, passing the limit was not always enough; inconclusive = no clear call, values can overlap the other calls;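 also: luminescence divided by OD600 gain over 9 h not by final OD600 alone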
ALR H2O2 inh: inhibitors of human sulfhydryl oxidase ALR; purified ALR, DTT oxidation, H2O2 HRP-luminol luminescence; inhibition, % (no concentration beside the values); hit rate 3.8% among 290,000; AID 485317;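 active = mean replicate inhibition above about 79%, with every replicate also reaching it, limit read from the data; inconclusive = only one of the two criteria met; inactive = mean below limit and not every replicate reaching it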
Target sequence (P55789 whole entry, looked up): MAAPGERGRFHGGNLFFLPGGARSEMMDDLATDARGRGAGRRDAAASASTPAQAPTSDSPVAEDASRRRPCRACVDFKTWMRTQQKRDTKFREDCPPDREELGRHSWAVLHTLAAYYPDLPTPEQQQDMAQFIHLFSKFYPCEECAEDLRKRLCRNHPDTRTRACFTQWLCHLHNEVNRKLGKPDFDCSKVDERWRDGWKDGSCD
* = called active by the depositor. Shown are actives, neighbours in structure and some others; about 6.8% of the full set was active somewhere.

Results for COc1cccc(N2C(=O)CC(N3CCc4ccccc43)C2=O)c1 (configuration not stated) ?
PHOSPHO1 block: 14; HSF-1 act: 18; HSF1 inh: 17; core dimer inh: 3; AI-2 QS modul: -5; ALR H2O2 inh: 90*

How did Cn1c(=O)c2[nH]c(-c3ccc(S(=O)(=O)O)cc3)nc2n(C)c1=O do in these assays?
HSF-1 act: -5; HSF1 inh: 0; core dimer inh: -15; AI-2 QS modul: 14; ALR H2O2 inh: 1

How did C#CCN1C(=O)S/C(=C/c2cc(C)n(CC)c2C)C1=O do in these assays?
PHOSPHO1 block: -4; HSF-1 act: 58*; HSF1 inh: 7; core dimer inh: -7; AI-2 QS modul: 43

Results for Cc1cccc(CSc2ncnc3ccccc23)c1 ?
PHOSPHO1 block: 28; HSF-1 act: 6; HSF1 inh: 4; core dimer inh: 4; AI-2 QS modul: -11; ALR H2O2 inh: -14

How did COC(=O)c1ccc2c(c1)NC1=C(C(=O)CC(C)(C)C1)C(c1ccncc1)N2 (configuration not stated) do in these assays?
PHOSPHO1 block: -1; HSF-1 act: -7; HSF1 inh: 3; core dimer inh: -7; AI-2 QS modul: -1; ALR H2O2 inh: -20

Results for CN[C@@H]1CC[C@H](c2ccc(Cl)c(Cl)c2)c2ccccc21 ?
PHOSPHO1 block: 1; HSF-1 act: 5; HSF1 inh: -1; AI-2 QS modul: 13; ALR H2O2 inh: -30

What do the screens show for `Cc1cc2nc(C)n(CCCNC(=O)Nc3ccc(C#N)cc3)c2cc1C`?
PHOSPHO1 block: 60*; HSF-1 act: -8; HSF1 inh: -4; core dimer inh: 2; AI-2 QS modul: 8; ALR H2O2 inh: -8

Results for O=C(CSc1nc2ccccc2c(=O)n1CC1CCCO1)NCC1CCCO1 (configuration not stated) ?
PHOSPHO1 block: 0; HSF-1 act: 21; HSF1 inh: -3; core dimer inh: -1; AI-2 QS modul: 18; ALR H2O2 inh: -12

How did COc1ccc(C2N(Cc3ccccc3)CCN2Cc2ccccc2)cc1[N+](=O)[O-] do in these assays?
PHOSPHO1 block: 60*; HSF-1 act: -20; HSF1 inh: 2; core dimer inh: 3; AI-2 QS modul: 11; ALR H2O2 inh: 0

Results for COc1ccc(OC)c(C2C(C#N)=C(N)Oc3cc(C)[nH]c(=O)c32)c1 (configuration not stated) ?
PHOSPHO1 block: -16; HSF-1 act: -3; HSF1 inh: 13; core dimer inh: -1; AI-2 QS modul: 14; ALR H2O2 inh: -17

What do the screens show for `O=C(/C=C/c1ccc(Cl)c(Cl)c1)NC1=NCCS1`?
PHOSPHO1 block: 50; HSF-1 act: 54*; HSF1 inh: 25; core dimer inh: 6; AI-2 QS modul: 13; ALR H2O2 inh: -9

Results for O=C1CN(CC(=O)Nc2cccc(Cl)c2Cl)c2ccccc2N1 ?
PHOSPHO1 block: 53; HSF-1 act: -10; HSF1 inh: 1; core dimer inh: -1; AI-2 QS modul: 8; ALR H2O2 inh: -15

Results for CCCCC1(C)NC(=S)N2N1C(=S)NC2(C)CCCC (configuration not stated) ?
PHOSPHO1 block: 46; HSF-1 act: -12; HSF1 inh: -5; core dimer inh: -2; AI-2 QS modul: 12; ALR H2O2 inh: 14

Results for CCOc1ccc(NCc2nc3ccccc3n2CCOc2ccccc2)cc1 ?
PHOSPHO1 block: -3; HSF-1 act: -61; HSF1 inh: -52*; core dimer inh: 0; AI-2 QS modul: 29; ALR H2O2 inh: 5

What do the screens show for `C=CCn1c(SCC(=O)c2ccc(O)c(O)c2)nnc1-c1cccnc1`?
PHOSPHO1 block: -15; HSF-1 act: -6; HSF1 inh: -4; core dimer inh: -4; AI-2 QS modul: 3; ALR H2O2 inh: 99*

What do the screens show for `O=C(c1ccc(-c2ccc([N+](=O)[O-])cc2)o1)N1CCN(S(=O)(=O)c2cccs2)CC1`?
ALR H2O2 inh: 22

Results for Cc1ccc2c(COC(=O)c3ccc(C)c(C)c3)cc(=O)oc2c1 ?
PHOSPHO1 block: 48; HSF-1 act: 21; HSF1 inh: -2; core dimer inh: 2; AI-2 QS modul: -5; ALR H2O2 inh: -2

Results for Nc1c(C(=O)Nc2ccccc2Cl)nnn1-c1ccc2c(c1)OCCO2 ?
PHOSPHO1 block: 15; HSF-1 act: 58*; HSF1 inh: 36; core dimer inh: 2; AI-2 QS modul: 17; ALR H2O2 inh: -6

Results for CC1C/C(=C\c2cccnc2)C(=O)/C(=C/c2cccnc2)C1 (configuration not stated) ?
PHOSPHO1 block: -10; core dimer inh: 11; ALR H2O2 inh: 96*

What do the screens show for `Cc1cccc(NC2=Nc3ccccc3N3C2=Nc2c(c(C)nn2-c2ccccc2)C3c2ccc(O)c(O)c2)c1` (configuration not stated)?
PHOSPHO1 block: -4; HSF-1 act: 19; HSF1 inh: 13; core dimer inh: 46*; AI-2 QS modul: 45; ALR H2O2 inh: 1

Results for CN(C[C@@H](CC1CCCCC1)N(C[C@H](Cc1ccccc1)N(CCc1ccccc1)N=O)N=O)N=O ?
PHOSPHO1 block: 30; HSF-1 act: -5; HSF1 inh: 0; core dimer inh: 13; AI-2 QS modul: 21

Results for COC(=O)c1ccc2c(c1)C(C)(C)C(/C=C/c1ccc(O)cc1)=[N+]2C ?
PHOSPHO1 block: -34; HSF-1 act: 85*; HSF1 inh: 80; core dimer inh: 5; AI-2 QS modul: 8; ALR H2O2 inh: 93*

Results for CN1C(=O)C(CC(=O)O)S/C1=N\N=C\c1ccc(O)cc1O (configuration not stated) ?
PHOSPHO1 block: 27; HSF-1 act: -18; HSF1 inh: 1; core dimer inh: -1; AI-2 QS modul: 15; ALR H2O2 inh: 85*

How did Cc1cc(O)ccc1NC(=O)c1ccccc1 do in these assays?
PHOSPHO1 block: 4; HSF-1 act: 12; HSF1 inh: -5; core dimer inh: -1; AI-2 QS modul: 7; ALR H2O2 inh: 99*

How did Cc1cc(NC(=O)COC(=O)c2c(C)noc2C)ccc1Br do in these assays?
PHOSPHO1 block: 24; HSF-1 act: 18; HSF1 inh: 6; core dimer inh: -4; AI-2 QS modul: -91*; ALR H2O2 inh: -5

How did O=C(Nc1ccccc1C(F)(F)F)C1CCN(C(=O)Cc2ccccc2)CC1 do in these assays?
PHOSPHO1 block: 23; HSF-1 act: 13; HSF1 inh: -3; core dimer inh: -17; AI-2 QS modul: -2; ALR H2O2 inh: -11
